High-throughput results deposited in PubChem BioAssay by several laboratories.
Most compounds without a hit are left out; they make up all but 2.6% or so of the library.
SENP8 block-1 – inhibitors of human SENP8 protease; 360,000 compounds, 0.64% hits; Q96LD8; recombinant SENP8, Nedd8 substrate fluorescence; inhibition, % at 20 µM; AID 602440; in the data active means inhibition mostly above about 40%, no sharp cut-off; inactive means mostly below about 27%
Target sequence (Q96LD8 whole entry, looked up): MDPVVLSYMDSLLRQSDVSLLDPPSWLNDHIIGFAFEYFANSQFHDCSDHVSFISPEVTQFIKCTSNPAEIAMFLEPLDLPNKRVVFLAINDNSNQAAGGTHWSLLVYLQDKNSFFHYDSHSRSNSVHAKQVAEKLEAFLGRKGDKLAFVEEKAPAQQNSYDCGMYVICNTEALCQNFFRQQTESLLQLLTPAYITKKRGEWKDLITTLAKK
SENP6 block – inhibitors of human SENP6 protease; Q9GZR1; Recombinant SENP6 catalytic domain, aminoluciferin luminescence; inhibition, % at 10 µM; 330,000 compounds, 1.8% hits;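 active means inhibition above about 50% at the single tested dose, limit read from the data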;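 further: plate controls were DMSO wells with enzyme for no effect and DMSO wells lacking enzyme for full effect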
Target sequence (Q9GZR1 628-1112 limits assumed): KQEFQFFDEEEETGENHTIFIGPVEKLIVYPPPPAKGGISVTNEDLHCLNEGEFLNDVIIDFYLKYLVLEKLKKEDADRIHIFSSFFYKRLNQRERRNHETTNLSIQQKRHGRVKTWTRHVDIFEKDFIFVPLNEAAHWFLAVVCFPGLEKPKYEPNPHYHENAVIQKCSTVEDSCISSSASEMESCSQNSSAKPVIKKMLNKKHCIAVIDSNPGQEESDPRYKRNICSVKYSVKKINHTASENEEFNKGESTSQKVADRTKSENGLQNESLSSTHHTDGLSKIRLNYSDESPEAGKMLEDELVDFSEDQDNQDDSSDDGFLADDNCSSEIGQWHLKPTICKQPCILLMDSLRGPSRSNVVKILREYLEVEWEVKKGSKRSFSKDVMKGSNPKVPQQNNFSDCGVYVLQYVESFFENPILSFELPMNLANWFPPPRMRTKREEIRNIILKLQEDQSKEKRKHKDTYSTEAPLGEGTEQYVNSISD
SENP8 block-2 – inhibitors of human SENP8 protease; Q96LD8; purified SENP8, Z-RLRGG-aminoluciferin cleavage, luminescence; inhibition, % at 10 µM; 330,000 compounds, 1.2% hits; AID 2540; in the data active means inhibition above about 50%
Platelet DG rel – platelet dense granule release activity. human platelet-rich plasma, SFLLRN dense granule ATP release, luminescence. inhibition, %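 (compounds screened at 7.5 µM in platelet-rich plasma)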. 300,000 compounds, 0.22% hits;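 active means mean replicate score, as percent of positive control, at or above 50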
SENP7 block – blocks the human protease SENP7. recombinant SENP7, Z-RLRGG-aminoluciferin luminescence, 40 min. Q9BQF6. inhibition, % at 5 µM. AID 434973. 330,000 compounds, 1.5% hits;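 active means inhibition above about 50% at the single test dose, limit read from the data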;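 further: plate controls were DMSO with enzyme for no effect and no enzyme buffer wells for full effect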
SENP1 FRET inh – blocks the human SENP1 SUMO protease catalytic domain. 360,000 compounds, 0.21% hits. recombinant SENP1 catalytic domain, CyPet-SUMO1-YPet FRET cleavage. inhibition, % at 10 µM;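 active means inhibition at least 30% at 10 µM, raw YFP signal under a set limit, fluorescence ratio 0.5 to 1.5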;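 further: 0% = enzyme with DMSO and 100% = no enzyme wells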
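Material: hSENP1 catalytic domain, recombinant; medium: Tris pH 8 with BME, BSA, NP40 and catalase; compound: single concentration of 10 µM compound, 0.5% DMSO final; technique: FRET read of cyan and yellow fluorescence; timing: 50 min enzyme reaction, room temperature, light-protected; reagent: SFCypet-SUMO1-SFYpet substrate at 25 nM; control set: no-enzyme low, enzyme-DMSO high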
SENP8 conf-1 – confirmation of human SENP8 protease inhibitors; shares compounds with SENP7 block; Recombinant SENP8, Z-RLRGG-aminoluciferin luminescence, 60 min; inhibition, % at 12.5 µM; 6,200 compounds, 40% hits; AID 488912;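 active means mean inhibition across replicates above about 50%, limit read from the data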
SENP6 confirm – confirmation of human SENP6 protease inhibitors | inhibition, % at 12.5 µM | AID 488915 | recombinant SENP6, Z-RLRGG-aminoluciferin luminescence | shares compounds with SENP7 block | 6,200 compounds, 58% hits
SENP7 confirm – confirmation of human SENP7 protease inhibitors. shares compounds with SENP7 block. recombinant SENP7, Z-RLRGG-aminoluciferin luminescence, 40 min. inhibition, % at 12.5 µM. 6,200 compounds, 69% hits. AID 488917
Casp3 SENP sel – selectivity test for SENP inhibitors: human caspase-3 inhibition; purified caspase-3, Z-DEVD-aminoluciferin luminescence, 60 min; AID 488918; inhibition, % at 12.5 µM; 6,200 compounds, 60% hits; shares compounds with SENP7 block;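 active means mean inhibition above about 50%, limit read from the data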;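 further: plate controls were enzyme with DMSO for no effect and wells without caspase-3 for full effect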
Luc interf – interferes with luciferase luminescence in SENP counter-screen. shares compounds with SENP7 block. Pre-incubated SENP8/Z-RLRGG-aminoluciferin, luciferase luminescence interference. inhibition, % at 12.5 µM. 6,200 compounds, 39% hits. AID 488919;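 active means mean inhibition above about 50% when retested at one dose, limit read from the data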;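 further: plate controls were DMSO wells with completed reaction for no effect and substrate without enzyme for full effect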
SENP8 conf-2 – confirmation of human SENP8 protease inhibitors | shares compounds with SENP8 block-1 | 1,400 compounds, 15% hits | inhibition, % at 25 µM | purified SENP8, Nedd8-AMC/pro-Nedd8 cleavage fluorescence, 30 min; in the data active means inhibition mostly above about 39%, no sharp cut-off; inactive means mostly below about 34%
Starred values were filed as active, the others as inactive; / = no result shown.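 How the source made its calls, unless noted: active means mean inhibition above about 50% in the one-dose retest (limit read from the data); inactive means the rest.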

SMILES | SENP8 block-1 | SENP6 block | SENP8 block-2 | Platelet DG rel | SENP7 block | SENP1 FRET inh | SENP8 conf-1 | SENP6 confirm | SENP7 confirm | Casp3 SENP sel | Luc interf | others
Cc1ccc(NC(=O)c2snnc2C)cc1Cl | 10.9 | 64.8* | 32.6 | 8.4 | 60.2* | 2.0 | 49.1 | 48.0 | 82.8* | 63.5* | 61.3*
CCCNC(=O)c1c(N)n(Cc2ccco2)c2nc3ccccc3nc12 | / | 20.7 | 14.5 | -4.8 | 14.9 | / | / | / | / | / | /
CSCCC(c1nnnn1Cc1ccccc1)N1CCC2(CC1)C(=O)NCN2c1ccccc1 (stereo unspecified) | 26.1 | / | / | / | / | 2.1 | / | / | / | / | /
CC12Nc3ccccc3C(=O)N1Cc1cnnn1-c1ccccc12 (stereo unspecified) | -392.8 | / | / | / | / | 5.1 | / | / | / | / | /
CC(C)OCCCNC(=O)c1c(N)n(Cc2cccs2)c2nc3ccccc3nc12 | -493.1 | 63.7* | 44.2 | -6.8 | 29.6 | 7.5 | 6.0 | 12.1 | 12.2 | 6.4 | 2.0
Cc1ccc2c(c1)Oc1ccccc1N=C2 | 23.7 | / | / | / | / | 1.9 | / | / | / | / | /
COC1C(O)C(C)OC(OC2C(Oc3cccc4c(O)c5c(=O)oc6ccc(C)c7c(=O)oc(c34)c5c67)OC(C)C(O)C2O)C1O (stereo unspecified) | -465.5 | / | / | / | / | -33.5 | / | / | / | / | /
COCCNC(=O)c1c(N)n(CCC(C)C)c2nc3ccccc3nc12 | -287.2 | 86.2* | 81.2* | -2.5 | 28.8 | -22.6 | 4.6 | 26.3 | 22.1 | 5.9 | 9.5
CN(C)C(=O)Oc1ccc(OC(=O)c2ccccc2)cc1 | 10.6 | 90.0* | 80.7* | 32.1 | 5.0 | 0.5 | 64.9* | 89.3* | 98.2* | 92.5* | 50.9*
CCC(COC(=O)NC)NC(=O)Oc1cccc(C)c1 (stereo unspecified) | 18.2 | -10.8 | -5.6 | 0.7 | -9.7 | 2.5 | / | / | / | / | /
CCOC(=O)c1c(NS(=O)(=O)c2ccccc2)n(CCCOC)c2nc3ccccc3nc12 | -423.1 | 95.4* | 91.4* | -1.0 | 95.3* | -28.0 | 29.0 | 58.3* | 37.5 | 1.2 | 0.6
NNc1n[nH]c(=S)n1N | 42.0* | -6.6 | -2.3 | -4.9 | 4.8 | 0.9 | / | / | / | / | / | SENP8 conf-2=22.3
CCOC(=O)c1c(N)n(Cc2ccc(OC)cc2)c2nc3ccccc3nc12 | / | / | / | -0.8 | / | / | / | / | / | / | /
O=C(N/N=C/c1c(O)n(C2CC2)c(=S)[nH]c1=O)c1ccccc1O | -234.6 | 81.5* | 82.9* | 0.2 | 82.6* | -29.0 | 88.4* | 85.5* | 94.6* | 87.4* | 25.3
COc1ccc(N/N=C/c2c(O)n(-c3cccc(C)c3)c(=O)[nH]c2=O)cc1 | 0.9 | -7.3 | -2.8 | -4.6 | -1.2 | 6.6 | / | / | / | / | /
CC(C)CCn1c(N)c(C(=O)NCc2cccs2)c2nc3ccccc3nc21 | -279.1 | 80.0* | 87.5* | -0.3 | 50.6* | -22.6 | -3.6 | 4.2 | 8.9 | 2.9 | 1.9
CC(C)CNC(=O)c1c(N)n(Cc2ccc3c(c2)OCO3)c2nc3ccccc3nc12 | -322.9 | 91.3* | 90.9* | -1.8 | 73.2* | -17.6 | 12.6 | 20.6 | 19.2 | 9.8 | 2.9
CN1CC=C(/C=C/c2ccc(-c3ccccc3)cc2)CC1 | / | 85.9* | 75.6* | 1.0 | 81.5* | / | 71.6* | 87.6* | 97.3* | 87.7* | 71.7*
COC(=O)N1Cc2ccccc2-n2nncc2C1 | 4.4 | / | / | / | / | 0.6 | / | / | / | / | /
CN1CC[C@@]2(C)c3cc(O)ccc3N(C)C2O1 (stereo partly specified) | -76.6 | 57.1* | 23.8 | 8.5 | 33.8 | -10.1 | 28.9 | 55.7* | 30.2 | -3.6 | -8.6
CC1[C@H]2Cc3ccc(O)cc3[C@]1(C)CCN2C (stereo partly specified) | 9.3 | / | / | / | / | 0.5 | / | / | / | / | /
Cc1c(CCC(=O)N2C[C@H]3C[C@@H](C2)c2cccc(=O)n2C3)c(=O)oc2c(C)c(O)ccc12 | -1.9 | / | / | / | / | -56.8 | / | / | / | / | /
Cc1cccc(N/N=C/c2c(O)[nH]c(=S)[nH]c2=O)c1 | 19.8 | 35.2 | 83.7* | 11.4 | 1.1 | 3.1 | 93.9* | 94.5* | 100.9* | 96.4* | 58.4*
CNC(=O)Oc1cccc(-c2cn3cc(Cl)ccc3n2)c1 | -271.6 | 85.3* | 83.2* | 19.1 | 83.2* | -0.5 | 92.4* | 94.7* | 101.7* | 94.8* | 92.0*
Oc1ccc(C(=C(Cl)Cl)c2ccc(O)cc2)cc1 | / | -12.5 | -11.7 | 6.1 | -3.6 | / | / | / | / | / | /
SMILES | SENP8 block-1 | SENP6 block | SENP8 block-2 | Platelet DG rel | SENP7 block | SENP1 FRET inh | SENP8 conf-1 | SENP6 confirm | SENP7 confirm | Casp3 SENP sel | Luc interf | others
COc1ccc(Cn2c(N)c(C(=O)NCc3ccco3)c3nc4ccccc4nc32)cc1OC | -492.7 | 74.4* | 52.3* | / | 38.5 | 7.0 | 6.4 | 11.0 | 10.7 | 4.5 | 1.3
CN(C(=O)Oc1ccc(C(=O)c2ccc(Cl)cc2)cc1)c1ccccc1 | 17.2 | 4.7 | -1.2 | 2.8 | 1.5 | -0.8 | / | / | / | / | /
O=C(CCc1ccccc1)N1C[C@H]2C[C@@H](C1)c1cccc(=O)n1C2 | 61.2* | -16.2 | -17.3 | 0.2 | -13.1 | 0.6 | / | / | / | / | / | SENP8 conf-2=28.6
CC(C)CCNC(=O)c1c(N)n(Cc2ccc3c(c2)OCO3)c2nc3ccccc3nc12 | -256.8 | 72.0* | 81.8* | 5.9 | 57.6* | -21.9 | -10.0 | 4.8 | -3.5 | 5.0 | -8.7
CN(C)Cc1c[nH]c2ccccc12 | 40.7* | -1.6 | -0.9 | / | -5.8 | -0.6 | / | / | / | / | / | SENP8 conf-2=2.2
C[C@@]12CC[C@@H](c3cc4c(cc3C1)OCO4)N2c1ccccc1 | 20.3 | / | / | / | / | 3.1 | / | / | / | / | /
CC(C)OP(=O)(Oc1ccc(C(O)C(Cl)(Cl)Cl)cc1)OC(C)C (stereo unspecified) | 17.2 | -5.5 | 2.2 | 6.0 | 5.4 | 1.8 | / | / | / | / | /
Nc1c(C(=O)OCC2CCCO2)c2nc3ccccc3nc2n1Cc1cccs1 (stereo unspecified) | -479.5 | 17.6 | 15.2 | 2.0 | 9.7 | -40.5 | / | / | / | / | /
COc1ccccc1N=Cc1c(O)n(C)c(=O)n(C)c1=O | -320.2 | 63.0* | 10.5 | 9.8 | 55.8* | -0.8 | 11.2 | 27.7 | 73.3* | 46.3 | 59.4*
CCCNC(=O)c1c(N)n(Cc2ccc3c(c2)OCO3)c2nc3ccccc3nc12 | -272.7 | 53.8* | 52.9* | 0.6 | 18.7 | -32.2 | -20.7 | -8.4 | 3.9 | -2.4 | -2.2
